This passage reports PC50, Activity and inhibition results from ChEMBL document CHEMBL4190303, “Chemical Constituents of Propolis from Vietnamese Trigona minor and Their Antiausterity Activity against the PANC-1 Human Pancreatic Cancer Cell Line” (2017).

The structures appear in SMILES notation. The source made the active and inactive calls. The calls are words filed in the database; no cut-off is given here.

Experiment [1] relates to PANC-1. Description: Antiausteritic activity against human PANC1 cells in nutrient-deprived medium assessed as decrease in cell viability measured after 24 hrs by WST-8 assay. The format is functional. On the technique in general: Tetrazolium assays rely on reduction of a dye to a coloured formazan, in cell work by metabolically active cells.
Experiment [2] relates to PANC-1. The experiment is described as follows: Antiausteritic activity against human PANC1 cells in nutrient-deprived medium assessed as changes in cell morphology at 5 uM after 24 hrs by ethidium bromide/acridine orange staining based phase contrast microscopy. The format is functional. In short, it runs like this:
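PANC-1 seeded in 60 mm dishes (1 × 10^6), grown 24 h in DMEM at 37 °C, 5% CO2, washed twice with PBS, then switched to NDM with or without compound. After 24 h, EB/AO reagent added for 5 min. Imaged at 40× in fluorescence and phase-contrast modes. AO marks live cells green, EB marks dead cells red.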

For experiment [3], the system named is PANC-1. The experiment is described as follows: Inhibition of colony formation in human PANC1 cells after 10 days by crystal violet staining based assay. The format is functional, cell-based. The method, boiled down:
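500 cells/well plated in DMEM and allowed to attach for 24 h at 37 °C, 5% CO2. Treated at 12.5, 25 and 50 μM in DMEM and grown for 10 days. Cells washed with PBS, fixed in 4% formaldehyde, stained with crystal violet for 10 min. Three independent repeats.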

With `C/C(=C\C(O)C[C@@H](C)[C@H]1CC[C@@]2(C)[C@@H]3CC[C@H]4C(C)(C)[C@H](O)CC[C@@]45C[C@@]35CC[C@]12C)C(=O)O` (stereo in doubt; 5) [listing 1 of 2 here], the PC50 with PANC-1 [1] was found to be 4.3 µM.

Turning to `CC(=O)OC/C(=C\CC[C@@H](C)[C@H]1CC[C@@]2(C)[C@@H]3CC[C@H]4C(C)(C)C(=O)CC[C@@]45C[C@@]35CC[C@]12C)C(=O)O`, the PC50 with PANC-1 [1] amounted to 77.5 µM.

For `C[C@H](CC/C=C(\CO)C(=O)O)[C@H]1CC[C@@]2(C)[C@@H]3CC[C@H]4C(C)(C)C(=O)CC[C@@]45C[C@@]35CC[C@]12C`, the PC50 in the experiment with PANC-1 [1] was 93.8 µM.

Take `CC(=O)O[C@H]1C(=O)[C@@]2(C)[C@H]([C@H](OC(=O)c3ccccc3)[C@]3(O)C[C@H](OC(=O)[C@H](O)[C@@H](NC(=O)c4ccccc4)c4ccccc4)C(C)=C1C3(C)C)[C@]1(OC(C)=O)CO[C@@H]1C[C@@H]2O` [PACLITAXEL]: in the experiment with PANC-1 [1], the PC50 was >100 µM.

Consider `C/C(=C\C(O)C[C@@H](C)[C@H]1CC[C@@]2(C)[C@@H]3CC[C@H]4C(C)(C)C(=O)CC[C@@]45C[C@@]35CC[C@]12C)C(=O)O` (some centres undefined), for which the PC50 in the experiment with PANC-1 [1] stood at 16.8 µM.

As to `CC(=O)OC/C(=C\CC[C@@H](C)[C@H]1CC[C@@]2(C)[C@@H]3CC[C@H]4C(C)(C)[C@@H](O)CC[C@@]45C[C@@]35CC[C@]12C)C(=O)O`, the PC50 in the experiment on PANC-1 [1] came to 22.6 µM.

Regarding `C[C@H](CC/C=C(\CO)C(=O)O)[C@H]1CC[C@@]2(C)[C@@H]3CC[C@H]4C(C)(C)[C@@H](O)CC[C@@]45C[C@@]35CC[C@]12C`, in the experiment on PANC-1 [1], the PC50 turned out to be 47.6 µM.

As for `CC(C)=CCC[C@@H](C)[C@H]1CC[C@@]2(C)[C@@H]3CC[C@H]4C(C)(C)C(=O)CC[C@@]45C[C@@]35CC[C@]12C` [CYCLOARTENONE], in the experiment with PANC-1 [1], the PC50 is >100 µM.

For the compound `C/C(=C\C(O)C[C@@H](C)[C@H]1CC[C@@]2(C)[C@@H]3CC[C@H]4C(C)(C)[C@H](O)CC[C@@]45C[C@@]35CC[C@]12C)C(=O)O` (stereo in doubt; 4), the PC50 in the experiment on PANC-1 [1] worked out at 16.1 µM.

In the case of `CC(=O)/C=C/C[C@@H](C)[C@H]1CC[C@@]2(C)[C@@H]3CC[C@H]4C(C)(C)[C@@H](O)CC[C@@]45C[C@@]35CC[C@]12C`, the PC50 in the experiment with PANC-1 [1] was determined as 16.4 µM.

On to `C/C(=C\CC[C@@H](C)[C@H]1CC[C@@]2(C)[C@@H]3CC[C@H]4C(C)(C)[C@@H](O)CC[C@@]45C[C@@]35CC[C@]12C)C(=O)O` [MANGIFEROLIC ACID], for which, in the experiment on PANC-1 [1], the PC50 was >100 µM.

Take `C[C@H](CC/C=C(\CO)C(=O)O)[C@H]1CC[C@@]2(C)[C@@H]3CC[C@H]4C(C)(C)[C@H](O)CC[C@@]45C[C@@]35CC[C@]12C`: in the experiment on PANC-1 [1], the PC50 was found to be 3.7 µM.

As for `COc1cc(C[C@H]2C(=O)OC[C@@H]2Cc2ccc(OC)c(OC)c2)ccc1O` [ARCTIGENIN], the PC50 with PANC-1 [1] was found to be 0.8 µM.

On to `C/C(=C\C(O)C[C@@H](C)[C@H]1CC[C@@]2(C)[C@@H]3CC[C@H]4C(C)(C)[C@@H](O)CC[C@@]45C[C@@]35CC[C@]12C)C(=O)O` (some centres undefined), for which the PC50 in the experiment with PANC-1 [1] is 64.4 µM.

For the compound `C/C(=C\CC[C@@H](C)[C@H]1CC[C@@]2(C)[C@@H]3CC[C@H]4C(C)(C)C(=O)CC[C@@]45C[C@@]35CC[C@]12C)C(=O)O` [MANGIFERONIC ACID], the PC50 with PANC-1 [1] was >100 µM.

On to `CC(C)=CCC[C@@H](C)[C@H]1CC[C@@]2(C)C3=C(CC[C@]12C)[C@@]1(C)CC[C@H](O)C(C)(C)[C@@H]1CC3` [LANOSTEROL], for which, in the experiment with PANC-1 [1], the PC50 came out at 68.7 µM.

For `C/C(=C\C(O)C[C@@H](C)[C@H]1CC[C@@]2(C)[C@@H]3CC[C@H]4C(C)(C)[C@H](O)CC[C@@]45C[C@@]35CC[C@]12C)C(=O)O` (stereo in doubt; 5) [listing 2 of 2 here], the outcome with PANC-1 [2] was Active. The inhibition result in the experiment with PANC-1 [3] was “Dose-dependent effect”.

For `COC(=O)OC/C(=C\CC[C@@H](C)[C@H]1CC[C@@]2(C)[C@@H]3CC[C@H]4C(C)(C)C(=O)CC[C@@]45C[C@@]35CC[C@]12C)C(=O)O`, in the experiment on PANC-1 [1], the PC50 was 32.9 µM.
